Data as given in publication PMC7540414 (The Prostate, 2020).

What was measured:
patient 2 tumor CR cells = assay: Drug sensitivity assay; assay type: cell-based, Human; conditions: for Sensitivity of tumor-derived CR cells compared with normal CR cells: patient 2, IC50 comparison, 72 hour, P < .01 where significant
Summary of the method: (§1)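 Tumor CR cells came from radical prostatectomy tissue (>70% tumor) by protease dissociation and the conditional reprogramming method, alongside matched benign CR cells. 3000 cells per well were seeded in conditioned medium, in triplicate. After 24 h, medium containing test compound was added. […] Values are mean ± SD of three separate experiments in triplicate.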

patient 1 tumor CR cells = assay: Drug sensitivity assay; assay type: cell-based, Human; conditions: for Sensitivity of tumor-derived CR cells compared with benign CR cells: patient 1, IC50 comparison, 72 hour, P < .05 where significant
Summary of the method: as §1

metastatic CRPC [1] = conditions: phase I trials; cited from earlier work
tumor CR cells = assay type: cell-based, Human; conditions: shared by patients 1 and 2; FDR 0.05; FC 1.5
Summary of the method: (§2)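 Tumor and normal CR cells from each patient were grown in conditioned medium and given test compound (28 nM for patient 1, 6.5 nM for patient 2) or DMSO, then profiled by RNA-seq. Treated-vs-DMSO DEGs were called at FDR < 0.05 and FC 1.5. Induced and inhibited gene sets were compared across both patients' cells by Venn diagram (Venny).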

metastatic CRPC [2] = conditions: phase II trial, CFZ in combination with other drugs; cited from earlier work
normal CR cells = assay type: cell-based, Human; conditions: shared by patients 1 and 2; FDR 0.05; FC 1.5
Summary of the method: as §2

SMILES | Sensitivity of tumor-derived CR cells compared with normal CR cells (patient 2 tumor CR cells) | Sensitivity of tumor-derived CR cells compared with benign CR cells (patient 1 tumor CR cells) | also measured
S=C=NCCc1ccccc1 [PTC, phenethyl isothiocyanate] | no differences in sensitivity | – | –
Nc1nccc(-c2c(-c3ccc(F)cc3)ncn2C2CCNCC2)n1 [SB220025] | No significant differential responses | No significant differential responses | –
C[S+]([O-])CCCCN=C=S (stereo not shown) [SFN, sulforaphane] | no differences in sensitivity | more sensitive | –
CC(C)C[C@H](NC(=O)[C@H](Cc1ccccc1)NC(=O)c1cnccn1)B(O)O [BTZ, bortezomib] | significant responses | more sensitive | patients showing stable PSA (metastatic CRPC [1]): 25%; patients with more than 50% decline in PSA (metastatic CRPC [1]): 4%
N[C@@H](CCC(=O)N[C@@H](CS)C(=O)NCC(=O)O)C(=O)O [GSH, glutathione] | No significant differential responses | No significant differential responses | –
CC(C)C[C@H](NC(=O)[C@H](CCc1ccccc1)NC(=O)CN1CCOCC1)C(=O)N[C@@H](Cc1ccccc1)C(=O)N[C@@H](CC(C)C)C(=O)[C@@]1(C)CO1 [CFZ, carfilzomib] | significant responses | more sensitive | common genes exclusively induced in the tumor CR cells (tumor CR cells): 23; genes inhibited that were shared in the tumor CR cells (tumor CR cells): 45; IC50 (patient 2 tumor CR cells; Homo sapiens, 72 h): 6.5 nM; patients with a decline in PSA (metastatic CRPC [2]): 3.5%; shared genes inhibited in the normal CR cells (normal CR cells): 56; IC50 (patient 1 tumor CR cells; Homo sapiens, 72 h): 28 nM
